Activity calls are given as the source filed them. The rule behind the calls is not given here. Where only a bound is given, the exact number is not on record here.

For one series, the system named is MCF7. The experiment in a line: Antiproliferative activity against ER-positive human MCF7 cells assessed as inhibition of cell proliferation after 72 hrs by MTS assay. The class given is functional, cell-based. Particulars: MCF7, 72 h. In short, it runs like this: (§1)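 Cells seeded at 2 × 10^3 per well, exposed to DMSO or 0.01–100 µM (0.01, 0.1, 1, 5, 10, 100) for 72 h. MTS added, OD 550 nm read after 1 h at 37 °C. Quadruplicate wells for each concentration; IC50 reported.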
Background: Tetrazolium assays rely on reduction of a dye to a coloured formazan, in cell work by metabolically active cells.

Series [1] relates to MDA-MB-231. The experiment in a line: Antiproliferative activity against ER-negative and triple-negative human MDA-MB-231 cells assessed as inhibition of cell proliferation after 72 hrs by MTS assay. It counts as functional, cell-based. Conditions: MDA-MB-231, 72 h. The method, boiled down:
as §1

Series [2] can be described thus: Antiproliferative activity against human PANC1 cells assessed as inhibition of cell proliferation after 72 hrs by MTS assay. Particulars: PANC-1, 72 h. The class given is functional, cell-based. In short, it runs like this:
as §1

In a further series the test system is ASPC1. The experiment in a line: Antiproliferative activity against human AsPC1 cells assessed as inhibition of cell proliferation after 72 hrs by MTS assay. The class given is functional, cell-based. Conditions: ASPC1, 72 h. In short, it runs like this: as §1
The test system of series [3] is MDA-MB-231. The experiment in a line: Induction of apoptosis in human MDA-MB-231 cells assessed as cleaved caspase-3 level at 1 to 10 uM after 12 hrs by western blot analysis. The class given is functional, cell-based. The method, boiled down: (§2)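 MDA-MB-231 cells treated for 12 h. Lysates (40 µg protein, BCA) run on 10% SDS-PAGE and transferred to nitrocellulose. Blocked in 5% milk/1% Tween 20 in TBS, probed for pSTAT3 Y705, STAT3, active caspase-3, cyclin D1 and β-actin, ECL detection.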

Series [4] deals with MDA-MB-231. The experiment in a line: Antitumor activity against triple-negative human MDA-MB-231 cells xenografted in nude mouse assessed as decrease in tumor volume at 10 mg/kg, ip administered daily. Particulars: MDA-MB-231, ip, route intraperitoneal. The class given is functional. The method, boiled down: (§3)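 Female nude mice, 6 weeks old, received 2.5 × 10^6 MDA-MB-231 cells in PBS into the 3rd mammary fat pad and were randomized (5–10 per group). Dosing began at 150 mm³ tumors for ip daily 10 mg/kg, or 110 mm³ for oral gavage 100 mg/kg five days per week. Vehicle was 50% DMSO/50% PEG. Body weight and tumor volume (0.5·L·W²) measured daily.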
(In general: In xenograft studies the graft and the host belong to different species.)

The test system of another series is Mus musculus. The experiment in a line: Toxicity in nude mouse xenografted with triple-negative human MDA-MB-231 cells assessed as body weight loss at 100 mg/kg, po administered via gavage for five days per week. It counts as organism-based. Details: dose 100 mg/kg, route oral. Particulars: in vivo. In short, it runs like this: as §3
In series [5] the test system is MDA-MB-231. The experiment in a line: Downregulation of cyclin D1 protein expression in human MDA-MB-231 cells at 1 to 10 uM after 12 hrs by western blot analysis. It counts as functional, cell-based. The method, boiled down: as §2
In series [6] the test system is MDA-MB-231. The experiment in a line: Antitumor activity against triple-negative human MDA-MB-231 cells xenografted in nude mouse assessed as decrease in tumor volume at 100 mg/kg, po administered via gavage for five days per week. Conditions: MDA-MB-231, 120 h. It counts as functional. The method, boiled down: as §3
For series [7], the target named is Signal transducer and activator of transcription 3 (Homo sapiens) (UniProt P40763). The experiment in a line: Inhibition of STAT3 phosphorylation at Tyr705 in human MDA-MB-231 cells at 1 to 10 uM after 12 hrs by western blot analysis. The class given is cell-based. In short, it runs like this:
as §2
On the technique in general: Immunoblotting shows a protein as a band on a membrane.

For series [8], the system named is MDA-MB-231. The experiment in a line: Inhibition of STAT3 promoter activity in human MDA-MB-231 cells at 5 uM after 24 hrs by dual luciferase reporter assay. It counts as functional. Conditions: MDA-MB-231, 24 h. In short, it runs like this: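 MDA-MB-231 cells pretreated at 5 µM for 24 h, replated in RPMI-1640 with 10% FBS, and transfected 4 h later with pSTAT3-Luc plus renilla control (95:5, 0.5 µg DNA per well). Treated again for 24 h starting 5 h after transfection. RLU = firefly/renilla luciferase relative to DMSO control. Triplicate wells, at least 3 independent experiments.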

Series [9] concerns MDA-MB-231. The experiment in a line: Anticancer activity against human MDA-MB-231 cells assessed as cell growth inhibition, apoptosis and cellular morphological changes at 1 to 10 uM after 48 hrs by light microscopy. The class given is functional, cell-based. The method, boiled down:
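Exponentially growing MDA-MB-231 cells incubated with compound for 48 h; growth, apoptosis and morphology judged under light microscopy.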

The test system of series [10] is MDA-MB-231. The experiment in a line: Decrease in STAT3 protein expression in human MDA-MB-231 cells at 1 to 10 uM after 12 hrs by western blot analysis. The class given is functional, cell-based. The method, boiled down:
as §2

Chain of Signal transducer and activator of transcription 3 (Homo sapiens) (P40763 whole entry): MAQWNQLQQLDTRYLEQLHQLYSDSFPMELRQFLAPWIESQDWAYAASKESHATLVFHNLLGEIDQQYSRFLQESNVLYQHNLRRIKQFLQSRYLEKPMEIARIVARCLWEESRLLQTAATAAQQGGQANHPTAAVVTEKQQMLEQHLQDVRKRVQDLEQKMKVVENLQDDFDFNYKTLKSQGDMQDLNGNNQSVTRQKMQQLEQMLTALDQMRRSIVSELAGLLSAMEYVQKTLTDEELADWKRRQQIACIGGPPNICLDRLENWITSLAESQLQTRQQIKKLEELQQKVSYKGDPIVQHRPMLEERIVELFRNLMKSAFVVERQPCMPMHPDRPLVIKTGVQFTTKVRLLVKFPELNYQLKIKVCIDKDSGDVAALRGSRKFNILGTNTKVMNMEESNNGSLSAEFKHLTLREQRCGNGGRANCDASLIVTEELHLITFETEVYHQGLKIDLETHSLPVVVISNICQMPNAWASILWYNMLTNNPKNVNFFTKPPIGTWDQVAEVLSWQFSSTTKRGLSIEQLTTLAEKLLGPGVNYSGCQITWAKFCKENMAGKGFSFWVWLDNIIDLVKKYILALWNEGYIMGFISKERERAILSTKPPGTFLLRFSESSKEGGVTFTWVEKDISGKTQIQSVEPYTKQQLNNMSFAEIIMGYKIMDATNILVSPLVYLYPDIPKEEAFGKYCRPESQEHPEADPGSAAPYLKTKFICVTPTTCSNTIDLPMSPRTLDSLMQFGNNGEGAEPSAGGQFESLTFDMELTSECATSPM

What is called IC50 is the concentration at which inhibition is half-maximal. `CN1CCN(CCOc2ccc(Cl)cc2C(=O)Nc2ccc3c(c2)S(=O)(=O)C=C3)CC1`: the IC50 in the series with MCF7 worked out at 4.08 µM; in the series on MDA-MB-231 [1], 2860 nM; in series [2], 3.01 µM; in the series on ASPC1, 1070 nM.

Take `O=C(Nc1ccc2c(c1)S(=O)(=O)C=C2)c1cc(Cl)ccc1OCCN1CCOCC1`: the half-inhibitory concentration (IC50) in the series with MCF7 is 0.49 µM; with MDA-MB-231 [1] it was 5430 nM; in series [2], 6.95 µM; in the series on ASPC1, 1370 nM.

Regarding `O=C(Nc1ccc2c(c1)S(=O)(=O)C=C2)c1cc(Cl)ccc1OCCF`, the IC50 with MCF7 was 4 µM; in the series on MDA-MB-231 [1] it was 4420 nM; in series [2], 9.53 µM; in the series with ASPC1, 1370 nM.

As to `O=C(Nc1ccc2c(c1)S(=O)(=O)C=C2)c1cc(Cl)ccc1OCCBr`, the half-inhibitory concentration (IC50) in the series on MCF7 is over 10 µM; in the series on MDA-MB-231 [1] it was over 10000 nM.

`O=C(Nc1ccc2c(c1)S(=O)(=O)C=C2)c1cc(Cl)ccc1OCCN1CCCCC1`: the IC50 in the series on MCF7 was 3.74 µM; with MDA-MB-231 [1] it was 2510 nM; in series [2], 1.81 µM; in the series with ASPC1, 1420 nM.

For `COC1CS(=O)(=O)c2cc(NC(=O)c3cc(Cl)ccc3O)ccc21` (configuration not stated), the IC50 came to 6.07 µM with MCF7, 7050 nM in the series with MDA-MB-231 [1], 8.39 µM in [2] and 8460 nM in the series with ASPC1.

By inhibition in vivo is commonly meant the share of the control response that was lost under treatment. The inhibition is the share of the control response that was lost under treatment. As for `NCCCOc1ccc(Cl)cc1C(=O)Nc1ccc2c(c1)S(=O)(=O)C=C2`, the IC50 with MCF7 came to 1.76 µM; in the series on MDA-MB-231 [1] it was 1970 nM; in [2] it was 1.88 µM; with ASPC1, 40 nM. Besides, the outcome in the series on MDA-MB-231 [3] and in the series with MDA-MB-231 [9] was Active. Moreover, the inhibition in vivo at 10 mg/kg with MDA-MB-231 [4] worked out at 67%. The Activity result with Mus musculus is “Non-toxic”. In addition, the inhibition entry (in the series on MDA-MB-231 [5]; in series [7]; with MDA-MB-231 [10]) was “Active” throughout. The inhibition in vivo at 100 mg/kg in the series with MDA-MB-231 [6] stood at 46%. In the series on MDA-MB-231 [8], at 5 µM the inhibition was 51%.

As for `CNCCOc1ccc(Cl)cc1C(=O)Nc1ccc2c(c1)S(=O)(=O)C=C2`, the IC50 in the series on MCF7 is 3.15 µM; in the series on MDA-MB-231 [1] it was 3120 nM; in series [2] it was 3.09 µM; with ASPC1 it was 2050 nM.

For the molecule `NCCOc1ccc(Cl)cc1C(=O)Nc1ccc2c(c1)S(=O)(=O)C=C2`, the IC50 is 3.47 µM in the series on MCF7, 3120 nM in the series with MDA-MB-231 [1], 2.25 µM in series [2] and 1050 nM in the series with ASPC1.

In the case of `CN(C)CCOc1ccc(Cl)cc1C(=O)Nc1ccc2c(c1)S(=O)(=O)C=C2`, the IC50 with MCF7 came to 3.5 µM; in the series with MDA-MB-231 [1], 2690 nM; in series [2] it was 3.38 µM; in the series with ASPC1 it was 1140 nM.

In the case of `O=C(Nc1ccc2c(c1)S(=O)(=O)C=C2)c1cc(Cl)ccc1OC1CCNCC1`, the IC50 amounted to 4.21 µM in the series on MCF7, 2850 nM with MDA-MB-231 [1], 4.09 µM in series [2] and 1600 nM with ASPC1.

For the molecule `CN1CCC(Oc2ccc(Cl)cc2C(=O)Nc2ccc3c(c2)S(=O)(=O)C=C3)CC1`, the IC50 in the series on MCF7 amounted to 3.53 µM; in the series with MDA-MB-231 [1], 2680 nM; in [2], 1.36 µM; with ASPC1 it was 1040 nM.

Consider `O=C(Nc1ccc2c(c1)S(=O)(=O)C=C2)c1cc(Cl)ccc1OCCN1CCNCC1`, for which the IC50 with MCF7 turned out to be 2.56 µM; in the series on MDA-MB-231 [1], 3290 nM; in [2], 3.69 µM; with ASPC1 it was 1020 nM.

`O=[N+]([O-])c1ccc2c(c1)S(=O)(=O)C=C2`: the IC50 in the series with MCF7 amounted to 3.6 µM; with MDA-MB-231 [1], 2890 nM; in series [2], 3.77 µM; with ASPC1, 1320 nM. In addition, the inhibition entry (in [7]; in the series on MDA-MB-231 [10]) was “Active” throughout. Also, the inhibition at 5 µM in the series on MDA-MB-231 [8] was determined as 39%. Moreover, the result in the series on MDA-MB-231 [9] was Active.

The values above are taken from ChEMBL document CHEMBL3286388, “Discovery of potent anticancer agent HJC0416, an orally bioavailable small molecule inhibitor of signal transducer and activator of transcription 3 (STAT3)” (Eur J Med Chem, 2014).
